# KCC2 mod: KCC2 (human) Cl- transport modulation; KCC2 cells, thallium flux FluoZin-2 fluorescence; B-score of Tl+ flux slope (higher = more flux/activation; lower = inhibition) at 10 µM; 190,000 tested, 2.2% active; AID 1456;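 active = thallium flux slope and its plate-corrected score both differing from the plate sample mean at a set confidence after two filtering rounds, in either direction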;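 also: slope of fluorescence scaled to starting intensity during 10 to 20 s after thallium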
# Redox H2O2 prof: compounds producing H2O2 with reducing agent – biochemical, NIH compound library profiling, artefact control for MLSCN library redox annotation, primary screen | activation, % at 10 µM | DTT-dependent redox cycling H2O2, phenol red/HRP absorbance; 100% = 100 µM peroxide control, 0% = buffer | 200,000 tested, 0.03% active;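 active = activation of at least 50% relative to the plate's high and low controls in the primary single-dose screen; inactive = activation below 50%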;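 also: compound incubated with DTT at 0.8 mM final as the reducing agent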
# MT stabilizer: microtubule stabilization, imaging screen | % tubulin-high responders, % at 10 µM | HeLa tubulin immunostaining HCS, 24 h; share of cells brighter than vehicle mean+2SD | AID 2205 | 200,000 tested, 0.83% active;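 active = plate Z-score above 3 for both tubulin-high and condensed-nucleus cell shares, with cell loss under 80%, at 10 µM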;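 also: anti alpha tubulin signal scored within the nucleus-defined area of each cell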
# b-catenin transl: beta-catenin nuclear translocation modulation. HeLa beta-catenin nuclear translocation, immunofluorescence imaging. nuclear translocation activity, % at 5 µM. 190,000 tested, 0.3% active. AID 1665;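 active = nuclear translocation activity above 50% at 5 µM, with a well cell count of 50 or more; inconclusive = wells under 50 cells across six images, flagged as toxic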;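 also: per-cell ratio of nuclear to cytoplasmic median beta-catenin stain intensity; plate controls were DMSO negative control for no effect and GSK-3 inhibitor IX positive control for full effect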
#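 System: HeLa cells, endogenous beta-catenin; compound dosing: 5 µM primary single dose, 0.1% DMSO, 0.02–20 µM confirmation series; incubation: 24 h compound exposure at 37°C, 5% CO2; signal: beta-catenin immunofluorescence imaging with DAPI; evaluation: % activation, nuclear-to-cytoplasmic median beta-catenin signal ratio per cell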
# ROMK mod: human ROMK K+ channel modulation, primary screen; P48048; Tet-inducible ROMK, thallium flux fluorescence; actives lie on both sides; B-score at 10 µM; 130,000 tested, 2% active; AID 1918;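 active = signal ratio slope over the read window, or its plate-corrected B-score, at least 3 SD from the plate mean, either direction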;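 also: B-score of the F/F0 ratio slope over 7 to 12 s after thallium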
# Target sequence (P48048 whole entry, looked up): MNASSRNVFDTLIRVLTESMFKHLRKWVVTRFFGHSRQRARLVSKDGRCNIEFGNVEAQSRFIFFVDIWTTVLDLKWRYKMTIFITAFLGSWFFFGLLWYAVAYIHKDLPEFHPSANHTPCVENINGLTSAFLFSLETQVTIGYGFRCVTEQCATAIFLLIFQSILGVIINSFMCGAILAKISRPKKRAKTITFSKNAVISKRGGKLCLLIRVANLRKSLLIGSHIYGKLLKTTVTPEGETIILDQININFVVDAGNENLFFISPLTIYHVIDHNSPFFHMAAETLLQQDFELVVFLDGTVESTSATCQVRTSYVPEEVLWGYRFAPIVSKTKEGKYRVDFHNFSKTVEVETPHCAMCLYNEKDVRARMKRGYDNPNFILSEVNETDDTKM
# ROMK hit retest: human ROMK channel modulation, retest confirmation | shares compounds with ROMK mod | ROMK thallium flux, fluorescence ratio; active compounds read low | normalized thallium flux (F/F0 slope) at 10 µM | 3,000 tested, 54% active | AID 1917;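 active = Flux at 10 µM at least 3 SD below or above vehicle control mean in one or both replicates; inconclusive = no clear call, values can overlap the other calls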
# * = called active by the depositor; ? = inconclusive; · = no result shown. The list is not random: actives were taken first. Their share in the collection is about 3.7%.
SMILES,KCC2 mod,Redox H2O2 prof,MT stabilizer,b-catenin transl,ROMK mod,ROMK hit retest
COc1ccc(OCC(=O)NNc2c3ccccc3nc3ccccc23)cc1,·,2,1,8,·,?
Clc1cc(Br)ccc1OCCCNCc1ccccc1,-1.3,0,5,-2,-4.3*,0.059*
CN=C1c2c(-c3ccccc3)c3cc(OC)ccc3n2CCN1C,·,0,4,·,-3.7*,0.067*
CCOC(=O)C1CCCN(C(=O)c2cnn3c(C(F)F)cc(-c4ccc(C)cc4)nc23)C1 (stereo not drawn),·,-1,4,·,·,0.073
Cc1ccccc1Nc1nc(N)nc(COC(=O)c2cccc(S(=O)(=O)NCc3ccccc3)c2)n1,-2.7,0,2,-1,-3.8*,0.047*
CC(C)(C)c1ccc(S(=O)(=O)N(CCCN2CCOCC2)Cc2cccs2)cc1,0.12,0,6,2,-3.5*,0.052*
CCNC(=S)NNC(=O)c1ccccn1,0.068,-1,4,·,-0.014,·
COc1ccc(NC(=O)CN2CCC(C(N)=O)CC2)cc1,·,0,4,-7,0.36,·
COc1ccc(C2CC(=O)Oc3c(C(CCN4CCCC(C)C4)c4ccc(N(C)C)cc4)c(OC)cc(OC)c32)cc1 (stereo not drawn),0.012,·,·,-1,·,0.059*
O=C(Nc1cccc(S(=O)(=O)N2CCCCC2)c1)c1ccc2c(=O)n3c(nc2c1)CCCCC3,-1.1,0,4,-2,·,0.064*
Cc1ccc(-n2cc(CNC(C)c3cnn(C)c3)c(-c3ccc(F)cc3)n2)cc1 (stereo not drawn),1.3,0,1,1,-2.7*,0.051*
Cc1nnnn1/C(=C\c1ccccc1)C(=O)OCC(=O)NC(C)(C)C,1.1,0,3,-1,-8.2*,0.043*
COC(=O)/C(C#N)=C\c1c(OC)[nH]c2ccccc12,-1.1,·,·,0,·,·
CCCSc1nnc(NC(=O)Nc2ccc(C)cc2)s1,0.96,·,·,0,·,·
Cc1ccc(NC(=O)Nc2ccnc(-c3cccnc3)n2)cc1,·,-1,2,·,3.1,·
CC(C)COc1ccc(CNC(=S)N/N=C/c2ccc([N+](=O)[O-])cc2)cc1,-0.85,0,1,·,0.094,·
CC(C)(C)c1cc(CCC(=O)NNC(=O)c2ccco2)cc(C(C)(C)C)c1O,0.047,0,2,-1,0.72,·
Cc1ccc2c(c1)-c1c(ssc1=S)C(C)(C)N2C(=O)CSc1nncn1C,-1,3,3,0,·,·
COc1ccc(N(C)C(=O)c2cc3c(s2)-c2c(C)cccc2OC3)c(OC)c1,-1.1,·,·,0,·,·
CCOC(=O)N1CCN(S(=O)(=O)c2ccc3c(c2)SC(C)C(=O)N3)CC1 (stereo not drawn),-0.079,0,4,-2,·,0.067*
CCc1ccc2[nH]c(C(=O)Nc3ccc4c(c3)OCO4)cc2c1,-1.1,·,·,0,0.079,·
CC(C)N(CCn1c(=S)[nH]c2ccccc2c1=O)C(C)C,1.8,0,2,·,3.2*,0.068*
CC(C)OC(=O)Cn1cc(C#N)c2ccccc21,1.2,0,3,-3,-8.8*,0.079
COc1cccc(CN2CCN(Cc3cccn3-c3cccnc3)CC2CCO)c1 (stereo not drawn),1.8,0,1,0,0.35,·
COc1ccc2[nH]c(=O)c(CN(C)C(=O)c3cccs3)cc2c1,0.049,·,·,2,·,·
SMILES,KCC2 mod,Redox H2O2 prof,MT stabilizer,b-catenin transl,ROMK mod,ROMK hit retest
COc1ccc(CCn2c(NN)nc3c2c(=O)[nH]c(=O)n3C)cc1,0.2,·,·,37,4.8*,?
COc1ccc(CCNC(=O)Cn2cc(C(F)(F)F)cc(Cl)c2=O)cc1OC,-0.29,0,3,-1,0.028,·
Cc1cc(-c2nn(-c3ccccc3F)cc2CN2CCN(c3ccncc3)CC2)c(C)s1,·,-1,2,-1,-3.1*,0.064*
CCCCN1C(=O)C2C(c3ccc(OC)cc3O)NC(CC(C)C)(C(=O)O)C2C1=O (stereo not drawn),0.55,-2,6,·,·,0.08
O=C(CCc1c[nH]c2ccccc12)NCc1ccc2c(c1)OCO2,0.21,2,3,-1,·,·
O=C(Cc1ccccc1)Nc1ccc(N2CCOCC2)cc1,0.33,0,3,0,-2*,0.074
